A selection: hits, their analogues and other compounds. The true share with any hit is near 1.4%.
CAL PDZ FP-1: blocks peptide binding to human CAL PDZ domain. inhibition, % at 20 µM. 0.02% of 330,000 active. purified CAL PDZ, TMR-peptide fluorescence polarization, 1 h. AID 504414. Q9HD26;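 active = highest replicate inhibition of at least 40%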
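material = purified tagged CAL PDZ domain construct (CerCALP) | compound dosing = 20 µM, one dose | times = 1 h at RT | measured by = fluorescence polarization from S- and P-plane intensities, G-factor corrected | read-out = inhibition from polarization loss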
Tn6 DDE FP: DD(E)-Tn6 binding inhibition, primary FP screen; AID 720509; Fibrin DD(E) TRITC-Tn6 fluorescence polarization displacement; inhibition, % at 8.3 µM; 0.21% of 370,000 active;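 active = inhibition above a per-campaign cutoff: mean of compounds within control limits plus 3 SD, cut at about 15% in these data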
Target sequence (P02675 whole entry, looked up): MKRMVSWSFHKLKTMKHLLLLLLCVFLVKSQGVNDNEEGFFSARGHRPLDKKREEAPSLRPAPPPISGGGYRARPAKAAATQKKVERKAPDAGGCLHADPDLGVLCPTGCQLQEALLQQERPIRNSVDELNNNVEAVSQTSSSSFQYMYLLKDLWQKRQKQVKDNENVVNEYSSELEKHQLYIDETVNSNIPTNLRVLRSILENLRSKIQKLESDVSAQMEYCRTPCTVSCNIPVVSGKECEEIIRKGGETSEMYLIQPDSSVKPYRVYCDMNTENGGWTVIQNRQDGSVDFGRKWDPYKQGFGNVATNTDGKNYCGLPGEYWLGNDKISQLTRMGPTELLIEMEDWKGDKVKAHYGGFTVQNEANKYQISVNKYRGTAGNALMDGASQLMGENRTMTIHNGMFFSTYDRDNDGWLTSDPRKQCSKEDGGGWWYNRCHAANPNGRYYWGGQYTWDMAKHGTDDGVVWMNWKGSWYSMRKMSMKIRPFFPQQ
DDE Tn7 FP inh: inhibitors of Tn7 peptide binding to human fibrin DD(E) | P02675 | FP displacement of FITC-Tn7 peptide from fibrin DD(E); 0% = median of compound wells per plate | inhibition, % at 8.3 µM | 0.13% of 370,000 active | AID 720508;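 active = inhibition above the mean of compounds falling within the control limits plus 3 SD of them, cut at about 14% in these data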
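Also added: labelled Tn7 tracer, 0.1 µM; Assay system: human fibrin DD(E) protein; Amount: 2 µM fibrin DD(E); Schedule: 10 min compound pre-incubation, 3 h probe incubation at room temperature; Repeats: one replicate per compound; Read-out basis: percent inhibition; Measured by: fluorescence polarization of the labelled Tn7 tracer.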
Arrestin-AP2 inh: inhibitors of human beta-arrestin and AP2 interaction | FITC-arrestin peptide / GST-AP2 beads, flow cytometry; AP2 beta2 appendage carries R879A mutation | inhibition, % at 10 µM | 0.31% of 340,000 active | AID 504490;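 active = inhibition above a set limit, near 3 SD of compounds lacking own fluorescence, cut at about 54% in these data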
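System: GST-AP2 R879A glutathione beads; medium: PBS, Tween 20 0.05%, BSA 0.1%; reagent: fluorescein-tagged arrestin peptide at 50 nM final; schedule: pre-incubation 12 min, peptide binding 1 h, room temperature; detection: flow cytometry, FL1 (488/535 nm); read-out: inhibition as reduced fluorescein signal on beads, percent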
CAL PDZ FP-2: CAL PDZ (human) peptide binding inhibition. Q9HD26. purified CAL PDZ, TMR-peptide fluorescence polarization, 1 h. inhibition, % at 24.9 µM. 0.92% of 300,000 active;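 active = mean inhibition of at least 30% with at least half of replicates also reaching 30%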
Tn7 DDE conf: DD(E)-Tn7 binding inhibition, FP confirmation; shares compounds with DDE Tn7 FP inh; FP displacement of TRITC-Tn7 peptide from DD(E); 0% set at plate's compound-well median; inhibition, % at 8.3 µM; 5% of 460 active; AID 720628;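 active = inhibition above the campaign cutoff, the mean of compounds within control limits plus 3 SD, cut at about 14% in these data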;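 also: displacers lower polarization since freed probe rises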
Tn7 DDE ctr: counter-screen for inhibitors of Tn7 peptide binding to fibrin DD(E). shares compounds with DDE Tn7 FP inh. TRITC-Tn7 probe displacement, fluorescence polarization. inhibition, % at 8.3 µM. 3% of 460 active;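 active = inhibition above the cutoff, the mean of compounds lying between the control bounds plus 3 SD of those compounds, cut at about 17% in these data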
Hits are given with their value; . = inactive; / = no result given.

SMILES	CAL PDZ FP-1	Tn6 DDE FP	DDE Tn7 FP inh	Arrestin-AP2 inh	CAL PDZ FP-2	Tn7 DDE conf	Tn7 DDE ctr
CC1(OC(=O)c2cccs2)C(=O)C=C2C=C(C3CC3)OC=C2C1=O (stereo not given)	.	.	.	.	.	/	/
O=C(c1cc(-c2ccc(O)cc2)on1)N1CCc2ccccc2C1	.	.	18	.	.	.	.
COc1c(O)cc2c(c1O)[C@@H]1O[C@H](CO)[C@@H](O)[C@H](O)[C@H]1OC2=O	.	.	.	.	.	/	/
O=C(Nc1ccc(Oc2ccccc2)cc1)C1CCN(c2nnc(-n3cccc3)s2)CC1	/	.	.	/	/	/	/
CC1=CC(c2ccc(Cl)cc2)n2nc(NS(=O)(=O)c3ccc(C)cc3)nc2N1 (stereo not given)	.	.	14	.	/	.	.
CC1CN(C(=O)c2ccccc2)OC(c2ccc3c(c2)OCO3)O1 (stereo not given)	.	.	15	.	.	.	.
O=C(Nc1ccc2c(c1)CCC2)c1ccccc1Br	.	.	.	.	.	/	/
O=C(Oc1ccc(C(=S)N2CCCCC2)cc1)c1ccccc1	.	.	.	.	.	/	/
C[C@H]1[C@@H](NC(=O)/C=C/c2ccccc2)CC[C@@]23CCCN2C(=O)CCC[C@@H]13	/	.	.	/	/	/	/
COc1ccc(-c2ccc([C@H]3[C@H]4C=CC[C@@H](C)[C@@H]4C(=O)N3Cc3ccccc3)c(F)c2)cc1OC	.	.	14	.	.	.	.
C=CCN(CC#Cc1ccccc1)CC1CC1	/	.	.	/	/	/	/
COc1ccc(CC(=O)NCc2n[nH]c(=S)n2-c2ccccc2OC)cc1	.	.	15	.	/	.	.
CCCN(C(=O)COC(=O)COc1c(C)cccc1C)c1c(N)n(Cc2ccccc2)c(=O)[nH]c1=O	.	.	14	.	.	.	.
O=C(NC1CCN(S(=O)(=O)c2ccc(Cl)cc2)CC1)C1CCCCC1	.	.	14	.	.	.	.
CCCCCC[C@@H](CCCc1ccccc1OC)CN(CCCC)S(C)(=O)=O	/	.	.	/	/	/	/
CN(C(=O)c1ccccc1-c1ccccc1C(=O)O)c1ccccc1	.	.	.	.	/	/	/
C#CCNC(=O)C[C@H]1C[C@@]2(C(=O)OC)C(=C[C@H](C(C)C)O[C@@H]2C2CC2)N(Cc2ccc3c(c2)OCO3)C1=O	/	.	.	/	/	/	/
CCOC(=O)Cn1nc(-c2ccc(F)cc2)oc1=O	.	.	14	.	.	.	.
O=C(NC1=NCCS1)c1ccc(Cl)c(S(=O)(=O)N2CCCC2)c1	.	.	.	.	.	/	/
COc1ccc(OC)c(S(=O)(=O)N2CCCCC2C(=O)N2CCN(Cc3ccc(F)cc3)CC2)c1 (stereo not given)	/	.	.	/	/	/	/
Cc1cccc(NC(=O)CCS(=O)(=O)c2ccccc2)n1	.	.	14	.	/	.	.
O=[N+]([O-])c1cccc(S(=O)(=O)N2CN(c3ccc(Br)cc3)c3nc4ccccc4nc32)c1	.	.	17	.	/	.	.
O=C(OCc1cn([C@H]2CN(C(=O)C3CCCCC3)[C@@H](c3ccccc3)C[C@@H]2O)nn1)c1ccccc1	/	.	15	/	/	.	.
COc1ccc(NC(=O)N(C)[C@H]2C[C@H]3c4[nH]c5c(-c6cccc(C)c6)cccc5c4CCN3C(=O)[C@H]2[C@H](C)O)cc1	/	.	.	/	/	/	/
COC(=O)[C@]12C[C@H](CC(=O)NCC34CC5CC(CC(C5)C3)C4)C(=O)N(Cc3ccco3)C1=C[C@H](COCc1ccccc1)O[C@@H]2C	/	.	.	/	/	/	/
SMILES	CAL PDZ FP-1	Tn6 DDE FP	DDE Tn7 FP inh	Arrestin-AP2 inh	CAL PDZ FP-2	Tn7 DDE conf	Tn7 DDE ctr
COc1ccc2c(CC(=O)O)cc(=O)oc2c1	.	.	15	.	.	.	.
CC(C)c1nnc(N2C(=O)C(O)=C(C(=O)c3cccs3)C2c2ccccc2)s1 (stereo not given)	.	.	30	.	.	.	.
CC(C)C1C(C#N)=C(N)SC(N)=C1C#N	.	.	14	.	/	.	.
C=CCn1c(=O)[nH]c2nc3cc(N=CN(C)C)c(C)cc3nc2c1=O	.	.	23	.	.	.	.
CN1CCN(C(=O)OCCOCCOC(=O)N2CCN(C)CC2)CC1	.	.	14	.	.	.	.
Cc1cc2c(cc1C)C(c1cccc([N+](=O)[O-])c1)CC(=O)N2 (stereo not given)	.	.	14	.	.	.	.
CC(C)[C@H](NC(=O)C1CCCC1)C(=O)N1CCC[C@H]1C(=O)NCCc1ccccc1Cl	/	.	.	/	/	/	/
O=c1[nH]c(-[n+]2ccc3ccccc3c2)c(/C=N/N=C(\[O-])c2ccccc2)s1	.	.	17	.	.	.	.
Cc1cc(-c2n[nH]c(=S)n2N=Cc2ccc(O)cc2)n[nH]1	/	.	.	/	/	/	/
NS(=O)(=O)c1ccc(CNC(=O)/C=C/c2cccc(Cl)c2)cc1	.	.	.	.	.	/	/
CN(Cc1ccc(F)cc1)C(=O)c1cc(S(=O)(=O)N2CCCCC2)ccc1N1CCOCC1	.	.	.	.	.	/	/
O=C(COc1ccc(Br)cc1)Nc1ccccc1C(=O)N1CCOCC1	.	.	.	.	.	/	/
O=C(c1cccs1)N1CCC(Cc2ccccc2)CC1	.	.	14	.	.	.	.
Cc1n[nH]c(C)c1S(=O)(=O)NCCc1ccccc1F	/	.	.	/	/	/	/
COc1ccc(/C=C2\CCc3c2nc2ccccc2c3C(=O)O)cc1OC	.	.	23	.	.	.	.
O=S(=O)(c1ccccc1)n1c(CN2CCOCC2)nc2ccccc21	/	.	.	/	/	/	/
CN(C)/C=N/c1cc(=O)[nH]c(=O)n1CC1CC1	.	.	.	.	.	/	/
O=C(Cc1ccccc1)NNC1=NS(=O)(=O)c2ccccc21	.	.	14	.	.	.	.
CCC(C)[C@H](NC(=O)N1CCC(C)CC1)C(=O)O (stereo not given in full)	.	.	14	.	.	.	.
O=C(Nc1ccccc1)Nc1nccs1	.	.	.	.	.	/	/
CC(=O)Oc1ccc2c(c1)C(=O)c1ccccc1CO2	/	.	14	.	.	.	.
Cc1cc(C)cc(NC(=O)N2CCN(Cc3ccc4c(c3)OCO4)CC2)c1	.	.	14	.	.	.	.
C/C(=N\NC(=O)CSCc1ccc(Cl)cc1)c1ccc2c(c1)OCCO2	.	.	14	.	.	.	.
c1coc(-c2nnc(SCc3cn4ccccc4n3)o2)c1	.	.	14	.	.	.	.
O=C(CSc1nnc(-c2ccccc2)n1Cc1ccco1)Nc1ccc(OCc2ccccc2)cc1	/	.	.	/	/	/	/
FC(F)(F)c1cc(NCc2cccs2)n2ncnc2n1	.	.	15	.	.	.	.
O=C(c1cc2nc(-c3ccco3)cc(C(F)(F)F)n2n1)N1CCCCCC1	.	.	.	.	.	/	/
